A selection: hits, their analogues and other compounds. The true share with any hit is near 2.6%.
SENP6 inh: SENP6 protease inhibition; Recombinant SENP6 catalytic domain, aminoluciferin luminescence; hit rate 1.8% among 330,000; inhibition, % at 10 µM; Q9GZR1;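 active means inhibition above about 50% at the single tested dose, limit read from the data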;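 further: plate controls were DMSO wells with enzyme for no effect and DMSO wells lacking enzyme for full effect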
SENP8 block-1: blocks human SENP8 cleavage of Nedd8 substrate; inhibition, % at 20 µM; Q96LD8; AID 602440; recombinant SENP8, Nedd8 substrate fluorescence; hit rate 0.64% among 360,000; in the data active means inhibition mostly above about 40%, no sharp cut-off; inactive means mostly below about 27%
Target sequence (Q96LD8 whole entry, looked up): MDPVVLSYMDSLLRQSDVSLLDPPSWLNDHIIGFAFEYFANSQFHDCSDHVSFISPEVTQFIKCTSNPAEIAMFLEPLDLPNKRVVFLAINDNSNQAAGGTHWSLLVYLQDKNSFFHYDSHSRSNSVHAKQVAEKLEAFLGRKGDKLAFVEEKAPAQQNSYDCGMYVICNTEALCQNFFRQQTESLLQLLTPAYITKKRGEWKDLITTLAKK
SENP7 block: inhibitors of human SENP7 protease; inhibition, % at 5 µM; Q9BQF6; recombinant SENP7, Z-RLRGG-aminoluciferin luminescence, 40 min; hit rate 1.5% among 330,000; AID 434973;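 active means inhibition above about 50% at the single test dose, limit read from the data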;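 further: plate controls were DMSO with enzyme for no effect and no enzyme buffer wells for full effect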
SENP8 block-2: blocks the human protease SENP8; Q96LD8; purified SENP8, Z-RLRGG-aminoluciferin cleavage, luminescence; inhibition, % at 10 µM; hit rate 1.2% among 330,000; in the data active means inhibition above about 50%
Platelet DG rel: platelet dense granule release activity. AID 1663. human platelet-rich plasma, SFLLRN dense granule ATP release, luminescence. inhibition, %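 (compounds screened at 7.5 µM in platelet-rich plasma)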. hit rate 0.22% among 300,000;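 active means mean replicate score, as percent of positive control, at or above 50; inconclusive means mean below 50 but at least one replicate at or above 50; inactive means mean and every replicate below 50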
SENP1 FRET inh: SENP1 (human) catalytic domain inhibition; hit rate 0.21% among 360,000; inhibition, % at 10 µM; Q9P0U3; recombinant SENP1 catalytic domain, CyPet-SUMO1-YPet FRET cleavage;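 active means inhibition at least 30% at 10 µM, raw YFP signal under a set limit, fluorescence ratio 0.5 to 1.5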;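 further: 0% = enzyme with DMSO and 100% = no enzyme wells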
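system = hSENP1 catalytic domain, recombinant | reagent = SFCypet-SUMO1-SFYpet substrate at 25 nM | doses = one dose per compound, 10 µM, 0.5% DMSO | incubation = enzyme reaction for 50 min at room temperature, dark | measured by = FRET, CFP and YFP emission | controls = no-enzyme low, enzyme-DMSO high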
SENP8 confirm: confirmation of human SENP8 protease inhibitors; shares compounds with SENP7 block; AID 488912; inhibition, % at 12.5 µM; hit rate 40% among 6,200; Recombinant SENP8, Z-RLRGG-aminoluciferin luminescence, 60 min;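 active means mean inhibition across replicates above about 50%, limit read from the data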
SENP6 conf: confirmation of human SENP6 protease inhibitors. inhibition, % at 12.5 µM. hit rate 58% among 6,200. shares compounds with SENP7 block. recombinant SENP6, Z-RLRGG-aminoluciferin luminescence
SENP7 confirm: confirmation of human SENP7 protease inhibitors | shares compounds with SENP7 block | recombinant SENP7, Z-RLRGG-aminoluciferin luminescence, 40 min | inhibition, % at 12.5 µM | hit rate 69% among 6,200 | AID 488917
Casp3 SENP sel: inhibits human caspase-3 in SENP selectivity test; hit rate 60% among 6,200; shares compounds with SENP7 block; inhibition, % at 12.5 µM; purified caspase-3, Z-DEVD-aminoluciferin luminescence, 60 min;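 active means mean inhibition above about 50%, limit read from the data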;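 further: plate controls were enzyme with DMSO for no effect and wells without caspase-3 for full effect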
Target sequence (P42574 28-227 limits assumed): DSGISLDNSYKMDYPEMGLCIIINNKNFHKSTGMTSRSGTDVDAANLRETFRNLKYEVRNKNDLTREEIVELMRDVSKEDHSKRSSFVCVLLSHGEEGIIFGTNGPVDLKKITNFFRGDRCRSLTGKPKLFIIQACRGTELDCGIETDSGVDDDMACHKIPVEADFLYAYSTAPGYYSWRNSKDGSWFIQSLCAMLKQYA
Luc interf: luminescence interference (SENP counter-screen); hit rate 39% among 6,200; Pre-incubated SENP8/Z-RLRGG-aminoluciferin, luciferase luminescence interference; shares compounds with SENP7 block; inhibition, % at 12.5 µM; AID 488919;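 active means mean inhibition above about 50% when retested at one dose, limit read from the data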;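 further: plate controls were DMSO wells with completed reaction for no effect and substrate without enzyme for full effect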
An asterisk follows results filed as active; ? = inconclusive; / = no result shown.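 How the source made its calls, unless noted: active means mean inhibition above about 50% in the one-dose retest (limit read from the data); inactive means the rest.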

SMILES | SENP6 inh | SENP8 block-1 | SENP7 block | SENP8 block-2 | Platelet DG rel | SENP1 FRET inh | SENP8 confirm | SENP6 conf | SENP7 confirm | Casp3 SENP sel | Luc interf
O=C(CCCN1C(=O)/C(=C\c2ccccc2)SC1=S)Nc1ccc(C(=O)O)cc1 | 82.1* | 10.0 | 22.8 | 65.8* | -3.2 | 3.2 | 9.5 | 5.5 | 12.3 | 5.3 | 13.1
Cn1c(COc2ccccc2Br)nc2ccccc21 | 69.4* | 14.4 | 49.1 | 60.5* | -1.7 | 1.6 | 51.5* | 70.7* | 91.0* | 63.0* | 31.3
CCOC(=O)c1sc(NC(=O)Nc2ccccc2)cc1C | 97.8* | -79.3 | 89.2* | 81.0* | -1.9 | 1.8 | 90.7* | 90.7* | 97.9* | 68.5* | 71.6*
O=C(Nc1ccc(NC(=O)C2CC2)cn1)c1ccccc1 | 65.1* | 9.5 | 45.3 | 31.8 | 22.1 | 1.3 | 54.9* | 53.3* | 77.4* | 84.5* | 8.3
CC[C@@]1(C(=O)OC)N[C@H](CN(C)S(=O)(=O)c2ccc(F)cc2)[C@@H]2C(=O)N(C)C(=O)[C@@H]21 | 2.8 | 6.3 | 1.9 | 0.6 | / | -2.3 | / | / | / | / | /
CN1C(=O)/C(=C/c2coc3ccc(O)cc3c2=O)SC1=S | 78.7* | 23.3 | 79.5* | 56.0* | 1.3 | 9.9 | 14.7 | 19.7 | 13.2 | 26.0 | 4.1
O=C1NC(CCO)C(=O)NC1CCO (centres undefined) | / | 6.4 | / | / | / | 0.6 | / | / | / | / | /
COc1ccc(-c2csc(C(NC(C)=O)c3ccccc3)n2)cn1 (centres undefined) | / | 10.6 | / | / | / | 0.1 | / | / | / | / | /
CCOC(=O)[C@@H]1[C@H]2COc3cc(OC)ccc3[C@H]2N2C(=O)N(c3cccc(F)c3)C(=O)[C@]12C | -9.3 | 8.4 | -11.5 | -16.2 | / | 1.3 | / | / | / | / | /
c1ccc2c(c1)oc1c(Nc3ccc4c(c3)OCCO4)ncnc12 | 92.5* | -96.6 | 91.9* | 84.7* | 4.5 | -21.8 | 21.6 | 79.2* | 90.0* | 59.9* | 23.0
Nc1[nH]ncc1-c1ccc(Cl)cc1 | 12.8 | 8.4 | 3.5 | 5.3 | 3.2 | 1.0 | / | / | / | / | /
O=C1NC(=O)/C(=C\c2ccc(Br)o2)S1 | 55.0* | -31.6 | 2.2 | 35.9 | 13.9 | 3.7 | 56.0* | 51.1* | 61.9* | 52.1* | 45.5
CC(C)CSC1=NSC2=NC(=O)/C(=C\c3cccs3)C(=N)N12 | 68.3* | 10.1 | 10.8 | 34.2 | -0.3 | -5.8 | 51.1* | 53.1* | 47.8 | 28.4 | 39.3
COc1ccc(N2C(=S)N(C(=O)c3ccccc3)C(=Nc3ccccc3)C2=Nc2ccccc2)cc1 | 82.9* | 14.9 | 92.3* | 73.4* | 1.6 | 1.8 | 67.2* | 82.4* | 95.8* | 92.9* | 60.1*
O=C(Nc1ccccc1C(F)(F)F)c1cc2ccccc2o1 | 73.5* | 16.7 | 68.3* | 66.5* | -1.6 | 0.3 | 60.5* | 70.6* | 91.6* | 73.6* | 67.3*
Cc1[nH][nH]c(=O)c1N=Nc1ccccc1Cl | 16.0 | 32.8 | -2.5 | -4.3 | 15.3 | 4.5 | / | / | / | / | /
O=C(NC1CCCCC1)C(Cc1ccccc1)N1C(=O)C2C3CCC(C3)C2C1=O (centres undefined) | 7.1 | 3.4 | 79.5* | 6.0 | 7.0 | 2.6 | 7.0 | 5.0 | -5.2 | -5.0 | -11.9
C[C@H](CO)N1C[C@H](C)[C@@H](CN(C)S(C)(=O)=O)Oc2c(NC(=O)C3CC3)cccc2C1=O | -6.7 | 1.2 | 2.9 | -2.7 | / | 0.3 | / | / | / | / | /
Cc1ccc(-n2nc3ccc(N)cc3n2)c(C)c1 | 78.2* | -313.2 | 43.2 | 64.7* | -11.1 | -116.6 | 3.5 | 19.8 | 29.3 | 11.5 | 11.9
O=C(O)c1cn(Cc2ccccc2)c2ccc(Cl)cc2c1=O | -10.6 | 10.5 | 5.3 | -3.7 | 3.2 | 3.8 | / | / | / | / | /
Cc1nc(NC(=O)c2ccc(F)cc2)sc1C(=O)Nc1ccc2c(c1)CCC2 | 3.8 | -14.6 | 45.1 | -12.9 | 1.7 | -0.2 | / | / | / | / | /

Source: PubChem BioAssay
